# Source: ChEMBL document CHEMBL1156108, “Synthesis and biological evaluation of p38alpha kinase-targeting dialkynylimidazoles” (Bioorg Med Chem Lett, 2009)
# How the values were obtained:
# [1] = molecular target: T1, Mitogen-activated protein kinase 14 (Homo sapiens, UniProt Q16539); assay: Inhibition of p38alpha by FRET assay
# [2] = molecular target: CYP2D6 (Homo sapiens, UniProt P10635); assay: Inhibition of CYP2D6 at 10 uM; assay type: ADME
# [3] = molecular target: Ephrin type-A receptor 2 (Homo sapiens) (UniProt P29317); assay: Inhibition of human EPHA2 at 20 uM by FRET assay
# [4] = molecular target: Serine/threonine-protein kinase pim-1 (Homo sapiens) (UniProt P11309); assay: Inhibition of human PIM1 at 20 uM by FRET assay
# [5] = molecular target: Tyrosine-protein kinase ABL1 (Homo sapiens) (UniProt P00519); assay: Inhibition of human ABL1 at 20 uM by FRET assay
# [6] = molecular target: Proto-oncogene tyrosine-protein kinase receptor Ret (Homo sapiens) (UniProt P07949); assay: Inhibition of human RET at 20 uM by FRET assay
# [7] = molecular target: Ribosomal protein S6 kinase beta-1 (Homo sapiens) (UniProt P23443); assay: Inhibition of human p70S6K at 20 uM by FRET assay
# Procedure, shortened: (§1)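 Single-point screen at one fixed concentration, run across a panel of 53 additional human kinases, which includes this enzyme.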
# [8] = molecular target: Inhibitor of nuclear factor kappa-B kinase subunit beta (Homo sapiens) (UniProt O14920); assay: Inhibition of human IKK-beta at 20 uM by FRET assay
# [9] = molecular target: High affinity nerve growth factor receptor (Homo sapiens) (UniProt P04629); assay: Inhibition of human NTRK1 at 20 uM by FRET assay
# [10] = molecular target: Mitogen-activated protein kinase 13 (Homo sapiens) (UniProt O15264); assay: Inhibition of human p38delta at 20 uM by FRET assay; procedure, shortened: as §1
# [11] = molecular target: cAMP-dependent protein kinase catalytic subunit alpha (Homo sapiens) (UniProt P17612); assay: Inhibition of human PRKACA at 20 uM by FRET assay
# [12] = molecular target: RAF proto-oncogene serine/threonine-protein kinase (Homo sapiens) (UniProt P04049); assay: Inhibition of human RAF1 at 20 uM by FRET assay
# [13] = molecular target: Vascular endothelial growth factor receptor 2 (Homo sapiens) (UniProt P35968); assay: Inhibition of human KDR at 20 uM by FRET assay
# [14] = molecular target: Serine/threonine-protein kinase Chk1 (Homo sapiens) (UniProt O14757); assay: Inhibition of human CHK1 at 20 uM by FRET assay
# [15] = molecular target: Tyrosine-protein kinase JAK3 (Homo sapiens) (UniProt P52333); assay: Inhibition of human JAK3 at 20 uM by FRET assay
# [16] = molecular target: Tyrosine-protein kinase BTK (Homo sapiens) (UniProt Q06187); assay: Inhibition of human BTK at 20 uM by FRET assay
# [17] = molecular target: T2, Mitogen-activated protein kinase kinase kinase kinase 4 (Homo sapiens, UniProt O95819); assay: Inhibition of human MAP4K4 at 20 uM by FRET assay
# [18] = molecular target: Serine/threonine-protein kinase mTOR (Homo sapiens) (UniProt P42345); assay: Inhibition of human FRAP1 at 20 uM by FRET assay
# [19] = molecular target: Angiopoietin-1 receptor (Homo sapiens) (UniProt Q02763); assay: Inhibition of human TEK at 20 uM by FRET assay
# [20] = molecular target: Tyrosine-protein kinase Lck (Homo sapiens) (UniProt P06239); assay: Inhibition of human LCK at 20 uM by FRET assay
# [21] = molecular target: Serine/threonine-protein kinase PLK1 (Homo sapiens) (UniProt P53350); assay: Inhibition of human PLK1 at 20 uM by FRET assay
# [22] = molecular target: Aurora kinase A (Homo sapiens) (UniProt O14965); assay: Inhibition of human Aurora A at 20 uM by FRET assay
# [23] = molecular target: Receptor tyrosine-protein kinase erbB-2 (Homo sapiens) (UniProt P04626); assay: Inhibition of human ERBB2 at 20 uM by FRET assay
# [24] = molecular target: Ribosomal protein S6 kinase alpha-3 (Homo sapiens) (UniProt P51812); assay: Inhibition of human RPS6KA3 at 20 uM by FRET assay
# [25] = molecular target: Tyrosine-protein kinase SYK (Homo sapiens) (UniProt P43405); assay: Inhibition of human SYK at 20 uM by FRET assay
# [26] = molecular target: Glycogen synthase kinase-3 beta (Homo sapiens) (UniProt P49841); assay: Inhibition of human GSK3-beta at 20 uM by FRET assay
# [27] = molecular target: Mitogen-activated protein kinase 9 (Homo sapiens) (UniProt P45984); assay: Inhibition of human JNK2 at 20 uM by FRET assay
# [28] = molecular target: Receptor-type tyrosine-protein kinase FLT3 (Homo sapiens) (UniProt P36888); assay: Inhibition of human FLT3 at 20 uM by FRET assay
# [29] = molecular target: T1, Mitogen-activated protein kinase 14; assay: Inhibition of p38alpha at 10 uM by FRET assay
# Procedure, shortened: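 Single-concentration screen against p38α, read at a fixed 60 min time-point. Reported as percent inhibition from tests run in duplicate.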
# [30] = molecular target: Interleukin-1 receptor-associated kinase 4 (Homo sapiens) (UniProt Q9NWZ3); assay: Inhibition of human IRAK4 at 20 uM by FRET assay
# [31] = molecular target: Mitogen-activated protein kinase 8 (Homo sapiens) (UniProt P45983); assay: Inhibition of human JNK1 at 20 uM by FRET assay
# [32] = molecular target: Dual specificity mitogen-activated protein kinase kinase 1 (Homo sapiens) (UniProt Q02750); assay: Inhibition of human MEK1 at 20 uM by FRET assay
# [33] = molecular target: Fibroblast growth factor receptor 1 (Homo sapiens) (UniProt P11362); assay: Inhibition of human FGFR1 at 20 uM by FRET assay
# [34] = molecular target: Cyclin-dependent kinase 1/cyclin B (Homo sapiens) (UniProt P06493+P14635+Q8WWL7+O95067); assay: Inhibition of human CDK1/cyclin B at 20 uM by FRET assay; assay type: protein-complex assay
# [35] = molecular target: Serine/threonine-protein kinase PAK 4 (Homo sapiens) (UniProt O96013); assay: Inhibition of human PAK4 at 20 uM by FRET assay
# [36] = molecular target: Mast/stem cell growth factor receptor Kit (Homo sapiens) (UniProt P10721); assay: Inhibition of human KIT at 20 uM by FRET assay
# [37] = molecular target: Mitogen-activated protein kinase 11 (Homo sapiens, UniProt Q15759); assay: Inhibition of p38beta by FRET assay
# [38] = molecular target: T2, Mitogen-activated protein kinase kinase kinase kinase 4; assay: Inhibition of human MAP4K4 by FRET assay
# [39] = molecular target: Epidermal growth factor receptor (Homo sapiens) (UniProt P00533); assay: Inhibition of human EGFR at 20 uM by FRET assay
# [40] = molecular target: Dual specificity tyrosine-phosphorylation-regulated kinase 3 (Homo sapiens) (UniProt O43781); assay: Inhibition of human DYRK3 at 20 uM by FRET assay
# [41] = molecular target: Rho-associated protein kinase 1 (Homo sapiens) (UniProt Q13464); assay: Inhibition of human ROCK1 at 20 uM by FRET assay
# [42] = molecular target: Insulin receptor (Homo sapiens) (UniProt P06213); assay: Inhibition of human INSR at 20 uM by FRET assay
# [43] = molecular target: Insulin-like growth factor 1 receptor (Homo sapiens) (UniProt P08069); assay: Inhibition of human IGF1R at 20 uM by FRET assay
# [44] = Selectivity ratio for IC50 of p38alpha to IC50 of p38beta
# [45] = molecular target: Casein kinase II subunit alpha (Homo sapiens) (UniProt P68400); assay: Inhibition of human CK2alpha1 at 20 uM by FRET assay
# [46] = molecular target: Proto-oncogene tyrosine-protein kinase Src (Homo sapiens) (UniProt P12931); assay: Inhibition of human SRC at 20 uM by FRET assay
# [47] = molecular target: MAP kinase-activated protein kinase 2 (Homo sapiens) (UniProt P49137); assay: Inhibition of human MAPKAPK2 at 20 uM by FRET assay
# [48] = molecular target: Hepatocyte growth factor receptor (Homo sapiens) (UniProt P08581); assay: Inhibition of human MET at 20 uM by FRET assay
# [49] = molecular target: Activin receptor type-1B (Homo sapiens) (UniProt P36896); assay: Inhibition of human ALK4 at 20 uM by FRET assay
# [50] = molecular target: Serine/threonine-protein kinase MARK2 (Homo sapiens) (UniProt Q7KZI7); assay: Inhibition of human MARK2 at 20 uM by FRET assay
# [51] = molecular target: Serine/threonine-protein kinase Nek1 (Homo sapiens) (UniProt Q96PY6); assay: Inhibition of human NEK1 at 20 uM by FRET assay
# [52] = molecular target: Platelet-derived growth factor receptor beta (Homo sapiens) (UniProt P09619); assay: Inhibition of human PDGFRbeta at 20 uM by FRET assay
# [53] = molecular target: Mitogen-activated protein kinase 1 (Homo sapiens) (UniProt P28482); assay: Inhibition of human ERK2 at 20 uM by FRET assay
# [54] = molecular target: Casein kinase I isoform gamma-2 (Homo sapiens) (UniProt P78368); assay: Inhibition of human CK1gamma2 at 20 uM by FRET assay
# [55] = molecular target: Protein kinase C beta type (Homo sapiens) (UniProt P05771); assay: Inhibition of human PKCbeta1 at 20 uM by FRET assay
# [56] = molecular target: RAC-alpha serine/threonine-protein kinase (Homo sapiens) (UniProt P31749); assay: Inhibition of human AKT1 at 20 uM by FRET assay
# [57] = molecular target: Mitogen-activated protein kinase 12 (Homo sapiens) (UniProt P53778); assay: Inhibition of human p38-gamma at 20 uM by FRET assay
# T1 sequence (Q16539 whole entry): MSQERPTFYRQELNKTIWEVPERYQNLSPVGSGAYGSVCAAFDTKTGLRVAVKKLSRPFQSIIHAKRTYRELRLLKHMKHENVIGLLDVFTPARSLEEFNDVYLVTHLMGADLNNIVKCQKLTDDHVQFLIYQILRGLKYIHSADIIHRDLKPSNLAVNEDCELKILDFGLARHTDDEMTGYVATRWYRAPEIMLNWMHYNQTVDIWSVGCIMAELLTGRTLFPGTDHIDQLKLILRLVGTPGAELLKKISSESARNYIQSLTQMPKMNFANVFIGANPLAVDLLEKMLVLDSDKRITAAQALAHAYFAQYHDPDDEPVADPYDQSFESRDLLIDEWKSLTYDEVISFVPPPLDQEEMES
# CYP2D6, sequence (P10635 whole entry): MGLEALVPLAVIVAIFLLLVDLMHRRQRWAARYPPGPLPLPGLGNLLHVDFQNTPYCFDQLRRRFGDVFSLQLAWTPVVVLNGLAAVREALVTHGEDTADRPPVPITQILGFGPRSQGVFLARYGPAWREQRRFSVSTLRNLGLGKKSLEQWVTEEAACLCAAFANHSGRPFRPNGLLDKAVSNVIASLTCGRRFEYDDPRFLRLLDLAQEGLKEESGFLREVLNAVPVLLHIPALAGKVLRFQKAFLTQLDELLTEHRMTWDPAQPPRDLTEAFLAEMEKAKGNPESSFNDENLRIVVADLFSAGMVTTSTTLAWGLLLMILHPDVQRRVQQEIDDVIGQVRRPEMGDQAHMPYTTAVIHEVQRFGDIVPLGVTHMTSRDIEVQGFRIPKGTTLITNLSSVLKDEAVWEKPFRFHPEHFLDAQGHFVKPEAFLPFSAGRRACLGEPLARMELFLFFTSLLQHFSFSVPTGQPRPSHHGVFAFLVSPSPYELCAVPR
# Serine/threonine-protein kinase Nek1 (Homo sapiens), sequence (Q96PY6 whole entry): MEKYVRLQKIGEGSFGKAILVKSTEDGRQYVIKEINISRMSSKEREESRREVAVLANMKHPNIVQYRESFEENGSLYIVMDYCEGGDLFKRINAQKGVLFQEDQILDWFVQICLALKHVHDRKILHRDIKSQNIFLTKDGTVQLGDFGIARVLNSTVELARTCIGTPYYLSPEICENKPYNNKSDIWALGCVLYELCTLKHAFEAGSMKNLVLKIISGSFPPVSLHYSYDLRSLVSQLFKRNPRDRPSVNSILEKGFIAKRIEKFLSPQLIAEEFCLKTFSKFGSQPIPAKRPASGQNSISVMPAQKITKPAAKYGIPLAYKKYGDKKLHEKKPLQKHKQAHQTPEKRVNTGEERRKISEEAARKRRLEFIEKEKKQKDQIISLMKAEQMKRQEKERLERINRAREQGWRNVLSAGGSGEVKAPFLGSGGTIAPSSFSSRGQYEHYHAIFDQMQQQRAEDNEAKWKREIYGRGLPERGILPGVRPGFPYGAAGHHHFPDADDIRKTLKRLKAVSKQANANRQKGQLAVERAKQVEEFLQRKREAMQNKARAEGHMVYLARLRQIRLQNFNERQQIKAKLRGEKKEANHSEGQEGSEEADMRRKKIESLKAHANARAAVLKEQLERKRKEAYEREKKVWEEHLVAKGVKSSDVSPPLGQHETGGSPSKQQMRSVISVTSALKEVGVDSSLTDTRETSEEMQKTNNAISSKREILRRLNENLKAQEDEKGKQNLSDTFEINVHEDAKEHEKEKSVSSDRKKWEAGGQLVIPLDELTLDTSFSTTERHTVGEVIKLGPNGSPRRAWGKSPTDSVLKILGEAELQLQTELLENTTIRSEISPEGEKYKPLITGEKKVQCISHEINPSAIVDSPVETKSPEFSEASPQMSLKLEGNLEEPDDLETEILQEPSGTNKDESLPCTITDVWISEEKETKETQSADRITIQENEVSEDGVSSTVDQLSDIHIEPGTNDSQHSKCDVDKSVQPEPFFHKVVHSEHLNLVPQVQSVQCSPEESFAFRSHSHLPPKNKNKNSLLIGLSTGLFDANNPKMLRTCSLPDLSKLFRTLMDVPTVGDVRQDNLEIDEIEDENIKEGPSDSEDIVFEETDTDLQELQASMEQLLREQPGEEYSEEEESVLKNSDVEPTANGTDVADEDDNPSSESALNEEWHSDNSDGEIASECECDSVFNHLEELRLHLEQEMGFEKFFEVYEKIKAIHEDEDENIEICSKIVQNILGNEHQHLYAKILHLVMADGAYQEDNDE
# Mitogen-activated protein kinase 13 (Homo sapiens), sequence (O15264 whole entry): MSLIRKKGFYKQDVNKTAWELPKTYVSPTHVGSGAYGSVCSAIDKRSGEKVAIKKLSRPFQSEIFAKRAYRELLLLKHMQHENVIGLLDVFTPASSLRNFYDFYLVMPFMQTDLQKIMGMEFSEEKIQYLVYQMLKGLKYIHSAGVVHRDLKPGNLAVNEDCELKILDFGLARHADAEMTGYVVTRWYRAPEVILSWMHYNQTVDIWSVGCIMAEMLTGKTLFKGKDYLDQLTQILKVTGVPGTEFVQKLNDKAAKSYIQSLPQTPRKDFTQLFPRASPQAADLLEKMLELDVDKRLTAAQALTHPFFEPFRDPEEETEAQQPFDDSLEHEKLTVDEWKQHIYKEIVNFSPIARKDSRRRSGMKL
# Receptor-type tyrosine-protein kinase FLT3 (Homo sapiens), sequence (P36888 whole entry): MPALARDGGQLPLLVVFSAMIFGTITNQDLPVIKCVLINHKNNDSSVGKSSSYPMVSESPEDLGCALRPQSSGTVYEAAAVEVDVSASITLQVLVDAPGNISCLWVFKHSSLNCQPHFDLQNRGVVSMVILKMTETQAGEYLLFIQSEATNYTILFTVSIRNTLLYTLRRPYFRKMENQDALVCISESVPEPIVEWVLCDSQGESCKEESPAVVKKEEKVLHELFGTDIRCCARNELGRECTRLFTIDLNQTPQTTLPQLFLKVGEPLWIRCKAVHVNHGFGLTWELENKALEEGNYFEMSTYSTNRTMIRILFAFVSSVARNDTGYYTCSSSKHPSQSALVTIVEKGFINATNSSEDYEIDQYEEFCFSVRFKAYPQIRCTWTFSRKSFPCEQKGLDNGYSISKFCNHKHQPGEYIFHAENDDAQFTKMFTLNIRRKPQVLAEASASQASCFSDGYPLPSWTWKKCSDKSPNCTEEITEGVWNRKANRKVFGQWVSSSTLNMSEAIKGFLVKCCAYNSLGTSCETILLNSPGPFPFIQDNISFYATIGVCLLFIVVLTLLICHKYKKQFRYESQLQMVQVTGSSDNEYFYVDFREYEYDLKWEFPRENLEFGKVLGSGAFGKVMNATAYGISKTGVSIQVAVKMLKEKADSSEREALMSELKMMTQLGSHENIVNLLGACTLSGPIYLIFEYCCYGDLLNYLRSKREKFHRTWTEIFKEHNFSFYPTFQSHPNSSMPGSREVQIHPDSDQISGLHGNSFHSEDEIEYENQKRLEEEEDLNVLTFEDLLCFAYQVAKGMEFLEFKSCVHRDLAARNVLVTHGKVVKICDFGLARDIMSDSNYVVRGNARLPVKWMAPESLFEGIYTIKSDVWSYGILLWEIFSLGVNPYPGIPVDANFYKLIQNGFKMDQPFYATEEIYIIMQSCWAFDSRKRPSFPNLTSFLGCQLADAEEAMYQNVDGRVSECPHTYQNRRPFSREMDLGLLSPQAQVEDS
# Proto-oncogene tyrosine-protein kinase Src (Homo sapiens), sequence (P12931 2-536 limits assumed): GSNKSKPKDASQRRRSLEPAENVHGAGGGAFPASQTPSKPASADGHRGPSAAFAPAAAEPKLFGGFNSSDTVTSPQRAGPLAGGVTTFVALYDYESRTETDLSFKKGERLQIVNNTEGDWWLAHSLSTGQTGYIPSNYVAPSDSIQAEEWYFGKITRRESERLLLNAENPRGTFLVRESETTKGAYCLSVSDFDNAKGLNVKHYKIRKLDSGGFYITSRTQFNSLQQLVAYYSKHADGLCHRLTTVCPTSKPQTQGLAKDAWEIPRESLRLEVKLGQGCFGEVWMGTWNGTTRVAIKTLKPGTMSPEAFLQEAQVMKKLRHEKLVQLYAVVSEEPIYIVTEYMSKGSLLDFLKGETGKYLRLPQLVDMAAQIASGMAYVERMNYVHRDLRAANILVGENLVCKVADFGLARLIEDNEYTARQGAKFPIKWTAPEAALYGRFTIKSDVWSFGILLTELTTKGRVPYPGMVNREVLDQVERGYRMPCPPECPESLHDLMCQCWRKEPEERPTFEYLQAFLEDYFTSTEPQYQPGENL
# Casein kinase II subunit alpha (Homo sapiens), sequence (P68400 whole entry, looked up): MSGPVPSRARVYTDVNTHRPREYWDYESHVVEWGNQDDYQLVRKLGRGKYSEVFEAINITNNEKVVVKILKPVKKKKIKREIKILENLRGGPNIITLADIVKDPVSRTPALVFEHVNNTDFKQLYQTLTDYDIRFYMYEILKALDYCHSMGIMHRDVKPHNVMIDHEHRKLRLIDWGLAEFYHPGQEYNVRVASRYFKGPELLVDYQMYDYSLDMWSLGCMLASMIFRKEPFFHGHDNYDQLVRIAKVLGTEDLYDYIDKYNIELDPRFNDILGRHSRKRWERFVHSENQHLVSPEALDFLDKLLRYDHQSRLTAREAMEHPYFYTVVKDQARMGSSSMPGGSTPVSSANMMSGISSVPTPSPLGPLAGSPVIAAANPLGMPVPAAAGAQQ
# MAP kinase-activated protein kinase 2 (Homo sapiens), sequence (P49137 whole entry, looked up): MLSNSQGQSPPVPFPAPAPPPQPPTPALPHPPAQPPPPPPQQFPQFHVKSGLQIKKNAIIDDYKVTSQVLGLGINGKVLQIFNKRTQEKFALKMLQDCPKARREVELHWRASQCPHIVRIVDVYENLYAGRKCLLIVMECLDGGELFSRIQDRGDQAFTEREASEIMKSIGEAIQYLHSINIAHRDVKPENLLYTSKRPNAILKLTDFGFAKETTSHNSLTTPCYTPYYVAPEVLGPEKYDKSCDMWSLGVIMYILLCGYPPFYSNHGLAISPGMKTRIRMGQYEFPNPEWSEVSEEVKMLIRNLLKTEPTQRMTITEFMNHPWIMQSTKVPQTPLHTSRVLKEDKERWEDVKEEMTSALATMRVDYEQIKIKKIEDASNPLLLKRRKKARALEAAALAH
smiles,measurement,setting,value
OCCc1cc(Cl)n2c(-c3ccncc3)c(-c3ccc(F)cc3)nc2c1,IC50,[1],0.37 µM
C[S+]([O-])c1ccc(-c2nc(-c3ccncc3)c(-c3ccc(F)cc3)[nH]2)cc1 (stereo not given) [SB-203580],inhibition at 10 µM,[2],78%
C#Cn1c(C#CCCO)nc(-c2ccc(F)cc2)c1-c1ccncc1,inhibition,[3],23%
same,inhibition,[4],3%
same,inhibition,[5],15%
same,inhibition,[6],21%
same,inhibition,[7],7%
same,inhibition,[8],5%
same,inhibition,[9],1%
same,inhibition,[10],12%
same,inhibition,[11],50%
same,inhibition,[12],82%
same,inhibition,[13],36%
same,inhibition,[14],5%
same,inhibition,[15],4%
same,inhibition,[16],9%
same,inhibition,[17],92%
same,inhibition,[18],6%
same,IC50,[1],0.2 µM
same,inhibition,[19],5%
same,inhibition,[20],48%
same,inhibition,[21],7%
same,inhibition,[22],7%
same,inhibition,[23],41%
same,inhibition,[24],0%
same,inhibition,[25],3%
same,inhibition,[26],44%
same,inhibition,[27],88%
same,inhibition,[28],17%
same,inhibition,[29],100%
same,inhibition,[30],1%
same,inhibition,[31],21%
same,inhibition,[32],10%
same,inhibition,[33],8%
same,inhibition,[34],3%
same,inhibition,[35],8%
same,inhibition,[36],5%
same,IC50,[37],5.4 µM
same,IC50,[38],4.2 µM
same,inhibition,[39],84%
same,inhibition,[40],8%
same,inhibition,[41],15%
same,inhibition,[42],7%
same,inhibition,[43],-1%
same,Ratio IC50,[44],> 25
same,inhibition,[45],3%
same,inhibition,[46],27%
same,inhibition,[47],3%
same,inhibition,[48],11%
same,inhibition,[49],72%
same,inhibition,[50],14%
same,inhibition,[51],11%
same,inhibition,[52],10%
same,inhibition,[53],6%
same,inhibition,[54],36%
same,inhibition at 10 µM,[2],4%
same,inhibition,[55],80%
same,inhibition,[56],29%
same,inhibition,[57],14%
OCC#Cc1nc(-c2ccc(F)cc2)c(-c2ccncc2)n1C#Cc1ccccc1,inhibition,[29],83%
OCCC#Cc1nc(-c2ccncc2)c(-c2ccc(F)cc2)n1C#Cc1ccccc1,inhibition,[29],53%
OCC#Cc1nc(-c2ccncc2)c(-c2ccc(F)cc2)n1C#Cc1ccccc1,inhibition,[29],63%
OCCC#Cc1nc(-c2ccc(F)cc2)c(-c2ccncc2)n1C#Cc1ccccc1,inhibition,[29],75%
C#Cc1nc(-c2ccc(F)cc2)c(-c2ccncc2)n1C#Cc1ccccc1,inhibition,[29],28%
C#Cc1nc(-c2ccncc2)c(-c2ccc(F)cc2)n1C#Cc1ccccc1,inhibition,[29],19%
